Data set [1] in a line: Cytotoxicity against human HeLa cells assessed as reduction in cell viability incubated for 24 hrs by MTS assay. In kind it is toxicity, cell-based. Summed up: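 HeLa cells (2×10^4/well) were grown in DMEM with 10% FBS and exposed to compound at 0–200 μM for 24 h. Viability was read by MTS reduction at 490 nm, as a percentage of untreated cells, and CC50 was derived.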
In general terms: Tetrazolium dyes change colour on reduction, which living cells bring about.

Another data set deals with Ebolavirus. Kind of data set: Antiviral activity against pseudotyped Ebola virus infected in HeLa cells preincubated for 1 hr followed by viral infection and measured after 48 hrs by steady-glo luciferase assay. In kind it is functional, organism-based. The conditions noted are these: Orthoebolavirus. A digest of the protocol: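 HeLa cells (2×10^4/well; DMEM, 10% FBS, 1% L-glutamine, 37 °C, 5% CO2) were pretreated with compound for 1 h at 37 °C, then given 5000 TCID50 of HIV-luciferase lentivirus pseudotyped with EBOV-GP. After 48 h, cells were washed, lysed and luciferase read. Primary screen was at 10 μM final. […] EC50 is the mean of three independent experiments, from normalized dose–response fits with 95% CI.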

Data set [2] can be described thus: Cmax in BALB/c mouse plasma at 50 mg/kg, po measured upto 24 hrs by LC-MS/MS method. The conditions noted are these: in vivo. The arrangement: dose 50 mg/kg, time < 24 hrs, route po. In kind it is ADME, organism-based. A digest of the protocol:
(§1)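 Male BALB/c mice aged 8–12 weeks (20–35 g) received one dose in a solution of 90% PBS pH 7.4, 5% solutol HS-15 and 5% NMP: 10 mg/kg i.p. or 50 mg/kg p.o. Three mice per time point, sampled up to 24 h. Plasma and brain were taken at each point and assayed by LC–MS/MS. Parameters came from noncompartmental analysis.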

Data set [3] in a line: AUClast in BALB/c mouse plasma at 50 mg/kg, po measured upto 24 hrs by LC-MS/MS method. The class given is ADME, organism-based. The arrangement: time < 24 hrs, dose 50 mg/kg, route po. The following applies: in vivo. A digest of the protocol:
as §1

A short description of data set [4]: AUClast in BALB/c mouse plasma at 10 mg/kg, ip measured upto 24 hrs by LC-MS/MS method. In kind it is ADME, organism-based. The arrangement: dose 10 mg/kg, time < 24 hrs, route ip. The following applies: in vivo. Summed up: as §1
A short description of data set [5]: Cmax in BALB/c mouse brain at 50 mg/kg, po measured upto 24 hrs by LC-MS/MS method. In kind it is ADME, organism-based. Details: time < 24 hrs, dose 50 mg/kg, route po. The following applies: in vivo. A digest of the protocol:
as §1

The nature of data set [6]: Tmax in BALB/c mouse brain at 10 mg/kg, ip measured upto 24 hrs by LC-MS/MS method. The following applies: in vivo. In kind it is ADME, organism-based. A digest of the protocol: as §1
A short description of data set [7]: Tmax in BALB/c mouse plasma at 10 mg/kg, ip measured upto 24 hrs by LC-MS/MS method. In kind it is ADME, organism-based. The conditions noted are these: in vivo. Summed up: as §1
A short description of data set [8]: AUClast in BALB/c mouse brain at 50 mg/kg, po measured upto 24 hrs by LC-MS/MS method. In kind it is ADME, organism-based. The following applies: in vivo. The arrangement: dose 50 mg/kg, time < 24 hrs, route po. Summed up: as §1
The nature of data set [9]: Selectivity index, ratio of CC50 for african green monkey Vero E6 cells to EC50 for wild type Zaire EBOV mayinga. The following applies: read-out: Ratio CC50/EC50. The class given is cell-based, Vero C1008.
Data set [10] is described as follows: Selectivity index, ratio of CC50 for human HeLa cells to EC50 for pseudotyped Ebola virus infected in HeLa cells. The class given is toxicity, cell-based. The conditions noted are these: read-out: Ratio CC50/EC50.
Data set [11] in a line: Tmax in BALB/c mouse brain at 50 mg/kg, po measured upto 24 hrs by LC-MS/MS method. In kind it is ADME, organism-based. The conditions noted are these: in vivo. A digest of the protocol: as §1
Data set [12] in a line: Inhibition of EBOV-GP to human C-terminal Flag tagged NPC1 protein protein interaction at 50 uM by ELISA. A digest of the protocol: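 GP particles were cleaved with thermolysin (250 μg/mL, 1 h, 37 °C; stopped with 1 mM phosphoramidon) and captured on plates by anti-GP mAb KZ52. Purified Flag-tagged human NPC1 domain C (10 μg/mL), expressed in HEK293T, was added with or without compound at 50 μM. Bound protein was detected with anti-Flag-HRP and TMB at 450 nm, n = 3.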

Data set [13] can be described thus: Tmax in BALB/c mouse plasma at 50 mg/kg, po measured upto 24 hrs by LC-MS/MS method. The class given is ADME, organism-based. The following applies: in vivo. Summed up:
as §1

A short description of data set [14]: AUClast in BALB/c mouse brain at 10 mg/kg, ip measured upto 24 hrs by LC-MS/MS method. The conditions noted are these: in vivo. The arrangement: time < 24 hrs, dose 10 mg/kg, route ip. The class given is ADME, organism-based. A digest of the protocol: as §1
Data set [15] in a line: Cmax in BALB/c mouse plasma at 10 mg/kg, ip measured upto 24 hrs by LC-MS/MS method. The conditions noted are these: in vivo. The class given is ADME, organism-based. The arrangement: dose 10 mg/kg, time < 24 hrs, route ip. A digest of the protocol: as §1
Data set [16] is described as follows: Cmax in BALB/c mouse brain at 10 mg/kg, ip measured upto 24 hrs by LC-MS/MS method. The class given is ADME, organism-based. Details: time < 24 hrs, dose 10 mg/kg, route ip. The following applies: in vivo. A digest of the protocol:
as §1

The structures appear in SMILES notation. pEC50: −log10 of the molar value. The source made the active and inactive calls. No cut-off for these calls is given here.

Consider `CN(C)CCOc1ccc(/C(=C(/CCCl)c2ccccc2)c2ccccc2)cc1` [TOREMIFENE], for which, in [1], the CC50 at 24 h was greater than 100000 nM. Also, the pEC50 with Ebolavirus is 7.15.

With `O=C(CCNCCN1CCN(Cc2ccccc2)CC1)NN(c1ccccc1)c1ccccc1`, the values for the Cmax in data set [2] and in data set [5] were 93.62 ng/mL and 341.33 ng/mL, respectively. Further, the AUClast worked out at 152.76 ng·h/mL in data set [3], 83.83 ng·h/mL in data set [4], 7109.56 ng·h/mL in [8] and 3886.74 ng·h/mL in data set [14]. The Tmax is 8 h in [6], 4.8 min in data set [7], 24 h in [11] and 0.25 h in [13]. Besides, the selectivity ratio is 13.1 in [9] and 274 in data set [10]. Moreover, the inhibition result in data set [12] was “Active”.

As to `O=C(CCNCCC1CCN(Cc2ccccc2)CC1)NN(c1ccccc1)c1ccccc1`, the Cmax in [15] turned out to be 283.42 ng/mL; in data set [16], 51.03 ng/mL. The AUClast worked out at 559.47 ng·h/mL in data set [4] and 1142.02 ng·h/mL in data set [14]. The Tmax is 8 h in data set [6], 4.8 min in data set [7], 4 h in data set [11] and 0.25 h in [13]. The selectivity ratio in data set [9] came to 31.5; in data set [10] it was 115.

Usually CC50 stands for the concentration at which the toxic effect on the cells reaches its halfway point. The term pEC50 denotes −log10 of the EC50, conventionally taken in molar units. In general, Cmax refers to the maximum level reached in the sampled fluid or tissue. The Tmax is the time at which the peak concentration occurs.
